Data reported in publication PMC5308454 (MedChemComm, 2016).
Read-outs that look alike come from different tables or passages of the source.

Columns and labels:
[1] = tested on: tubulin; test: Inhibition of tubulin polymerization; format: biochemical; conditions: read-out: Inhibition of tubulin polymerization IC50; ± SD
[2] = tested on: NCI-H460; test: SRB cytotoxicity assay, NCI-H460; format: cell-based, human; conditions: read-out: GI50 SRB assay NCI-H460; average of n ≥ 3 independent determinations
[3] = tested on: DU-145 (prostate); test: SRB cytotoxicity assay, DU-145; format: cell-based, human; conditions: read-out: GI50 SRB assay DU-145; average of n ≥ 3 independent determinations
[4] = tested on: SK-OV-3; test: SRB cytotoxicity assay, SK-OV-3; format: cell-based, human; conditions: read-out: GI50 SRB assay SK-OV-3; average of n ≥ 3 independent determinations
[5] = tested on: MCF7-luc-GFP-mCherry breast tumor; test: Dynamic bioluminescence imaging; format: in vivo, SCID mice; conditions: for Reduction in bioluminescence as compared to baseline or saline control: 4 h after injection, p<0.05
[6] = tested on: MCF7-luc-GFP-mCherry breast tumor; test: Histological; format: in vivo, SCID mice; conditions: 120 mg/kg; 48 h post treatment
Procedure, shortened: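 The same MCF7-luc-GFP-mCherry tumour-bearing SCID mice were dosed ip at 120 mg/kg, or with saline. After the 48 h BLI session they were sacrificed and the tumours excised. Tumour cross-sections were stained with H&E, and necrotic (pink) regions were scored against viable (purple) regions relative to the saline control.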

[7] = tested on: tubulin; conditions: read-out: Inhibition of tubulin polymerization IC50; ref [73]; cited from earlier work
[8] = tested on: NCI-H460; conditions: read-out: GI50 SRB assay NCI-H460; ref [13]; cited from earlier work
[9] = tested on: DU-145 (prostate); conditions: read-out: GI50 SRB assay DU-145; ref [13]; cited from earlier work
[10] = tested on: SK-OV-3; conditions: read-out: GI50 SRB assay SK-OV-3; ref [13]; cited from earlier work

SMILES: COc1ccc2c(c1O)CCCC=C2c1cc(OC)c(OC)c(OC)c1 [KGP18]
- IC50 [1]: 1400 nM
- GI50 [2]: 0.0418 nM
- GI50 [3]: 0.0249 nM
- GI50 [4]: 0.0543 nM

SMILES: COc1cc(/C2=C/CCCCc3c2ccc(OC)c3OP(=O)([O-])[O-])cc(OC)c1OC.[Na+].[Na+] [Compound 24]
- Bioluminescence intensity at 24 and 48 h versus baseline ([5]; 120 mg/kg ip single dose, 24 and 48 h, p<0.005): remained significantly below baseline values
- Reduction in bioluminescence as compared to baseline or saline control ([5]; 120 mg/kg ip single dose): approximately 80%
- Vascular shutdown evidenced by bioluminescence imaging ([5]; 120 mg/kg, 4 h post administration, effect continued at 24 and 48 h): significant vascular shutdown
- Tumor necrosis (H&E) as compared with saline control [6]: much more extensive necrosis

SMILES: COc1ccc(/C=C\c2cc(OC)c(OC)c(OC)c2)cc1OP(=O)(O)O [CA4P, Combretastatin A-4P]
- Reduction in bioluminescence as compared to baseline or saline control ([5]; 120 mg/kg ip single dose): approximately 80%
- Tumor necrosis (H&E) as compared with saline control [6]: much more extensive necrosis
- IC50 [7]: > 20000 nM

SMILES: COc1ccc(/C=C\c2cc(OC)c(OC)c(OC)c2)cc1O [CA4, combretastatin A-4]
- GI50 [8]: 5 nM
- GI50 [9]: 6.02 nM
- GI50 [10]: 5.06 nM
